Assay results taken from PMC6469399 (Chemistry (Weinheim an der Bergstrasse, Germany), 2019).

Key:
WT-CFTR [1] = biological target: T1, WT-CFTR (Homo sapiens, UniProt P13569); test: Patch clamp analysis, macroscopic currents in excised inside-out patch; type: biochemical
G551D-CFTR [2] = biological target: T2, G551D-CFTR (Homo sapiens, UniProt P13569, G551D); test: Ussing chamber potentiation assay, G551D CFBE41o- monolayers; type: cell-based
F508del-CFTR [3] = biological target: T3, F508del-CFTR (Homo sapiens, UniProt P13569, DEL508-508); type: cell-based
G551D-CFTR [4] = biological target: T2, G551D-CFTR; test: Ussing chamber potentiation assay, Fischer Rat Thyroid; type: cell-based
[5] = Metabolic stability in human hepatic microsomes; type: in vitro ADME
WT-CFTR [6] = biological target: T1, WT-CFTR; test: Ussing chamber potentiation assay, WT CFBE41o- monolayers; type: cell-based
F508del-CFTR [7] = biological target: T3, F508del-CFTR; test: TECC; type: cell-based; conditions: F508del CFBE41o- cells; % activity of the 3 μM VX-809 response
Summary of the method: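 F508del CFBE41o- monolayers were pre-incubated 24 h with a range of test-compound concentrations, with DMSO as vehicle and 3 μM VX-809 as positive control in every experiment. Equivalent current (ΔIeq) was recorded as AUC after forskolin (10 μM) + VX-770 (1 μM) stimulation, then CFTRinh-172 (20 μM) inhibition. Response is expressed as % of VX-809 response; n = 3–5; two-way ANOVA with Tukey test versus vehicle.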

| SMILES | EC50 (WT-CFTR [1]) [µM] | increase of current at lowest dose tested (WT-CFTR [1]; WT-CFTR patch clamp, 0.2 nM) | EC50 (G551D-CFTR [2]) [µM] | Maximal Response G551D CFBE (G551D-CFTR [2]; G551D CFBE41o-, % activity of the VX-770 response, Inactive = no statistically significant response above DMSO vehicle) [%] | EC50 (F508del-CFTR [3]) [µM] | EC50 (G551D-CFTR [4]) [µM] | Maximal Response G551D FRT (G551D-CFTR [4]; G551D FRT cells, % activity of the VX-770 response, Inactive = no statistically significant response above DMSO vehicle) [%] | CLHEP, predicted hepatic clearance, human ([5]; calculated from CLINT, human) [mL min^−1 kg ^−1] | CLINT, intrinsic clearance in human hepatic microsomes ([5]; human hepatic microsomes) [mL min^−1 kg ^−1] | EC50 (WT-CFTR [6]) [µM] | Maximal Response WT CFBE (WT-CFTR [6]; WT CFBE41o-, % activity of the VX-770 response, Inactive = no statistically significant response above DMSO vehicle) [%] | Maximal Response (F508del-CFTR [7]) [%] |
| --- | --- | --- | --- | --- | --- | --- | --- | --- | --- | --- | --- | --- |
| CC(C)(C)c1cc(C(C)(C)C)c(NC(=O)c2c[nH]c3ccccc3c2=O)cc1O [VX-770, Ivacaftor] | 0.0013 ± 0.0003 | ~ 12% | 0.0777 ± 0.0272 | 100.0 | 1.89 ± 1.39 | 0.428 ± 0.167 | 100.0 | 14.4 | 45.6 | 0.0365 ± 0.0213 | 100.0 | – |
| COc1ccc(C2(C(=O)Nc3ccc(C)c(-c4cccc(C(=O)O)c4)n3)CC2)cc1 [compound 33] | – | – | – | – | – | – | – | – | – | – | – | 49.9 |
